Active and inactive are the calls of the source. No cut-off for these calls is given here.

The first experiment is filed under the species Bos taurus. As to the kind of experiment: Agonist activity at GPER in BCAEC assessed as increase in eNOS Ser1179 phosphorylation at 1 uM incubated for 10 mins by Western blot relative to untreated (-)-epicatechin. The essentials:
(§1)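 Bovine coronary artery endothelial cells stimulated 10 min with 1 μM ligand; (−)-epicatechin at 1 μM as reference. For GPER blockade, cells pre-incubated 30 min with G15 (1 μM) before ligand. Ser1179-phosphorylated eNOS immunodetected by Western blot. Control set to 1, or Epi set to 100% with derivatives expressed as percent of Epi. Mean ± SEM, n=5 per group.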
In general terms: In western blotting, separated proteins are transferred to a membrane and probed.
For `CS(=O)(=O)O[C@@H]1Cc2c(O)cc(O)cc2O[C@@H]1c1ccc(O)c(O)c1`, the Activity came out at 64.8%.
Still for that read-out and setting: as for `C#CCOc1cc(OCC#C)c2c(c1)O[C@H](c1ccc(OCC#C)c(OCC#C)c1)[C@H](O)C2`, the figure is 111%.
Still for that read-out and setting: as for `C#CCOc1cc(OCC#C)c2c(c1)O[C@H](c1ccc(OCC#C)c(OCC#C)c1)[C@H](OCC#C)C2`, the figure is 92.6%; as for `C#CCO[C@@H]1Cc2c(O)cc(O)cc2O[C@@H]1c1ccc(O)c(O)c1`, 137%.

The species entered for a further experiment is Bos taurus. As to the kind of experiment: Agonist activity at GPER in BCAEC assessed as increase in nitric oxide production at 1 uM pre-incubated with 1 uM GPER antagonist G15 for 30 mins followed by compound incubation for 10 mins by nitrate/nitrite fluorometric assay relative to untreated control. Details: scale not given: the % may be the effect or the level left. The essentials: (§2)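 BCAEC given 1 μM ligand for 10 min, with 1 μM (−)-epicatechin as reference; GPER blockade by 30 min pre-incubation with 1 μM G15 before ligand. Nitrates/nitrites in supernatant measured as surrogate of NO synthesis. Values normalized to control (set to 1) or to Epi (100%). Mean ± SEM, n=5 per group.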
With `CS(=O)(=O)O[C@@H]1Cc2c(O)cc(O)cc2O[C@@H]1c1ccc(O)c(O)c1`, the Activity was found to be 41.8%.
Take `C#CCOc1cc(OCC#C)c2c(c1)O[C@H](c1ccc(OCC#C)c(OCC#C)c1)[C@H](O)C2`: the Activity was 63.6%.
For the compound `Oc1cc(O)c2c(c1)O[C@H](c1ccc(O)c(O)c1)[C@H](O)C2`, the Activity stood at 60%.
With `C#CCOc1cc(OCC#C)c2c(c1)O[C@H](c1ccc(OCC#C)c(OCC#C)c1)[C@H](OCC#C)C2`, the Activity turned out to be 60%.
On the same count and under the same terms, as for `C#CCO[C@@H]1Cc2c(O)cc(O)cc2O[C@@H]1c1ccc(O)c(O)c1`, the figure is 70.9%.

The species entered for a further experiment is Bos taurus. As to the kind of experiment: Agonist activity at GPER in BCAEC assessed as increase in nitric oxide production at 1 uM incubated for 10 mins by nitrate/nitrite fluorometric assay relative to untreated (-)-epicatechin. The procedure, abridged:
as §2
As to `CS(=O)(=O)O[C@@H]1Cc2c(O)cc(O)cc2O[C@@H]1c1ccc(O)c(O)c1`, the Activity was 54.5%.
In the case of `C#CCOc1cc(OCC#C)c2c(c1)O[C@H](c1ccc(OCC#C)c(OCC#C)c1)[C@H](O)C2`, the Activity amounted to 107%.
On the same count and under the same terms, the same measure for `C#CCOc1cc(OCC#C)c2c(c1)O[C@H](c1ccc(OCC#C)c(OCC#C)c1)[C@H](OCC#C)C2`: 102%.
On the same count and under the same terms, the same measure for `C#CCO[C@@H]1Cc2c(O)cc(O)cc2O[C@@H]1c1ccc(O)c(O)c1`: 142%.

For a further experiment, the species on record is Bos taurus. As to the kind of experiment: Agonist activity at GPER in BCAEC assessed as increase in eNOS Ser1179 phosphorylation at 1 uM pre-incubated with 1 uM GPER antagonist G15 for 30 mins followed by compound incubation for 10 mins by Western blot relative to untreated control. Set-up: scale not given: the % may be the effect or the level left. The procedure, abridged: as §1
Consider `CS(=O)(=O)O[C@@H]1Cc2c(O)cc(O)cc2O[C@@H]1c1ccc(O)c(O)c1`, for which the Activity was 53%.
Same read-out and setting: as for `C#CCOc1cc(OCC#C)c2c(c1)O[C@H](c1ccc(OCC#C)c(OCC#C)c1)[C@H](O)C2`, the figure is 57.4%.
Still for that read-out and setting: as for `Oc1cc(O)c2c(c1)O[C@H](c1ccc(O)c(O)c1)[C@H](O)C2`, the figure is 55.6%; as for `C#CCOc1cc(OCC#C)c2c(c1)O[C@H](c1ccc(OCC#C)c(OCC#C)c1)[C@H](OCC#C)C2`, 54.8%; as for `C#CCO[C@@H]1Cc2c(O)cc(O)cc2O[C@@H]1c1ccc(O)c(O)c1`, 59.3%.

Another experiment is filed under the species Bos taurus. As to the kind of experiment: Binding affinity to GPER in BCAEC protein extracts using compound loaded on to affinity chromatography Agarose columns incubated overnight at 4 degC with mild tumbling by Coomassie-blue staining based SDS-PAGE and Western blot method. The procedure, abridged: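 Propargyl derivative coupled to agarose-azide beads by click chemistry; coupling gauged by fluorescence of washings against an external calibration curve. Three control columns lacked ligand and/or copper sulfate/ascorbate. BCAEC protein extract (0.8–1.0 mg) loaded, overnight 4 °C with mild tumbling. Washed with 5 mM EDTA/0.5% SDS/250 mM NaCl in PBS pH 7.5, then PBS. Eluted in PBS with 8 M urea, concentrated, run on SDS-PAGE with Coomassie staining. Western blot used monoclonal GPER antibody.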
For the compound `Oc1cc(O)c2c(c1)O[C@H](c1ccc(O)c(O)c1)[C@H](O)C2`, the result was Active.

The values above are taken from ChEMBL document CHEMBL4184234, “Synthesis of novel (-)-epicatechin derivatives as potential endothelial GPER agonists: Evaluation of biological effects” (Bioorg Med Chem Lett, 2018).
